Laboratory results as given in ChEMBL document CHEMBL1156122, “Protein tyrosine phosphatase 1B inhibitors isolated from Morus bombycis” (Bioorg Med Chem Lett, 2009).

Assays:
[1] = substrate: CC(C)=CCC/C(C)=C/Cc1c(O)cc(O)cc1-c1cc2ccc(O)cc2o1; assay: (§1) Activity at human recombinant PTP1B
Summary of the method: (§2)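 Recombinant human PTP1B (0.1 μg) incubated with 2 mM p-NPP in 50 mM citrate pH 6.0, 0.1 M NaCl, 1 mM EDTA, 1 mM DTT, with or without inhibitor. Incubation 37 °C for 30 min, stopped with 10 M NaOH. p-Nitrophenol read by absorbance at 405 nm, corrected for nonenzymatic p-NPP hydrolysis without enzyme. Values are mean ± SD of triplicates.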

[2] = substrate: CC(C)=CCC/C(C)=C/Cc1c(O)ccc2cc(-c3cc(O)cc(O)c3CC=C(C)C)oc12; assay: as §1; summary of the method: as §2
[3] = substrate: CC(C)=CCC/C(C)=C\CC/C(C)=C\Cc1c(O)cc(O)cc1-c1cc2ccc(O)cc2o1; assay: as §1; summary of the method: as §2
[4] = substrate: CC(C)=CCc1c(O)cc(C(=O)[C@H]2[C@@H](c3c(O)ccc(C(=O)/C=C/c4ccc(O)cc4)c3O)C=C(C)C[C@@H]2c2ccc(O)cc2)cc1O; assay: as §1; summary of the method: as §2
[5] = substrate: CC(C)=CCc1c(O)cc(C(=O)[C@H]2[C@@H](c3c(O)ccc(C(=O)/C=C/c4ccc(O)cc4)c3O)C=C(C)C[C@@H]2c2ccc(O)cc2O)cc1O; assay: as §1; summary of the method: as §2
[6] = substrate: CC(C)=CCc1c(O)cc(C(=O)[C@H]2[C@@H](c3c(O)ccc(C(=O)/C=C/c4ccc(O)cc4O)c3O)C=C(C)C[C@@H]2c2ccc(O)cc2O)cc1O; assay: as §1; summary of the method: as §2

B1: Tyrosine-protein phosphatase non-receptor type 1 (Homo sapiens), P18031 (protein)
chain: MEMEKEFEQIDKSGSWAAIYQDIRHEASDFPCRVAKLPKNKNRNRYRDVSPFDHSRIKLHQEDNDYINASLIKMEEAQRSYILTQGPLPNTCGHFWEMVWEQKSRGVVMLNRVMEKGSLKCAQYWPQKEEKEMIFEDTNLKLTLISEDIKSYYTVRQLELENLTTQETREILHFHYTTWPDFGVPESPASFLNFLFKVRESGSLSPEHGPVVVHCSAGIGRSGTFCLADTCLLLMDKRKDPSSVDIKKVLLEMRKFRMGLIQTADQLRFSYLAVIEGAKFIMGDSSVQDQWKELSHEDLEPPPEHIPPPPRPPKRILEPHNGKCREFFPNHQWVKEETQEDKDCPIKEEKGSPLNAAPYGIESMSQDTEVRSRVVGGSLRGAQAASPAKGEPSLPEKDEDHALSYWKPFLVNMCVATVLTAGAYLCYRFLFNSNT
With B1 as the protein, how does the Km [1] read?
Its Km is 1250 µM.

And the Vmax [1]?
The Vmax was 6.58 µM/min.

What about the Km [2] of the same protein?
The Km was 2080 µM.

And the Vmax [2]?
Its Vmax is 5.78 µM/min.

What about the Km [3] of the same protein?
Its Km is 3170 µM.

What about the Vmax [3] of the same protein?
Its Vmax is 5.49 µM/min.

What about the Km [4] of the same protein?
Its Km is 1190 µM.

And the Vmax [4]?
The Vmax was 6.71 µM/min.

What about the Km [5] of the same protein?
The Km was 1640 µM.

What about the Vmax [5] of the same protein?
Its Vmax is 5.95 µM/min.

What about the Km [6] of the same protein?
Its Km is 2810 µM.

And the Vmax [6]?
The Vmax was 5.41 µM/min.
